Test [1] deals with Candida albicans. Description: Antimicrobial activity against Candida albicans isolate S at 1 ug/ml grown on Muller-Hinton agar medium after 24 hrs by disk diffusion method. Format: functional. The method, boiled down:
(§1)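 Disk diffusion on 90-mm RPMI 1640 with 2% glucose agar or on Mueller-Hinton agar. Plates were swabbed in three directions with a yeast suspension of 1–5 × 10^6 cells/ml. Paper disks (6 mm) held 1, 5 or 25 µg drug. Zone diameters were read at 24 and 48 h; values are means of two experiments.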
On the technique in general: A growth-free zone around the sample is the usual read-out of agar diffusion tests.

Test [2] has as its system Nakaseomyces glabratus. Description: Antimicrobial activity against Candida glabrata after 48 hrs.
Test [3] relates to Candida albicans. Description: Antimicrobial activity against Candida albicans isolate S at 5 ug/ml grown on RPMI 1640 medium after 48 hrs by disk diffusion method. Format: functional. The method, boiled down: as §1
In the next test the test system is Clavispora lusitaniae. Description: Antimicrobial activity against Candida lusitaniae after 48 hrs.
Test [4] relates to Pichia kudriavzevii. Description: Antimicrobial activity against Candida krusei after 48 hrs by broth microdilution method. Format: functional. For orientation: Dilution methods test growth across graded concentrations, often in twofold steps.
The subject of test [5] is Candida albicans. Description: Antimicrobial activity against Candida albicans isolate R at 25 ug/ml grown on RPMI 1640 medium after 48 hrs by disk diffusion method. Format: functional. The method, boiled down:
as §1

Test [6] has as its system Candida albicans. Description: Antimicrobial activity against Candida albicans isolate R after 48 hrs by microdilution method. In kind it is functional. The method, boiled down:
(§2)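 Broth microdilution in microtiter plates, read spectrophotometrically at 490 nm. MIC taken as the lowest drug dilution giving 50% growth inhibition. C. krusei […] run as control in each run. Read at 24 h and 48 h; trailing growth noted at 48 h.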

Test [7] has as its system Candida albicans. Description: Antimicrobial activity against Candida albicans obtained from wound of patient 20 days after admission by EUCAST microdilution method. Format: functional. As to conditions: 480 h. The method, boiled down:
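EUCAST broth microdilution, plates read spectrophotometrically at 490 nm. MIC is the lowest dilution giving 50% growth inhibition. C. krusei […] control included in each run.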

In test [8] the test system is Candida albicans. Description: Antimicrobial activity against Candida albicans isolate R obtained from urine of patient 38 days after admission by Etest. Format: functional. The method, boiled down: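 Etest on RPMI 1640 agar with 2% glucose, performed according to the manufacturer's recommendations.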
The test system of test [9] is Pichia kudriavzevii. Description: Antimicrobial activity against Candida krusei after 48 hrs.
The subject of test [10] is Candida albicans. Description: Antimicrobial activity against Candida albicans isolate R after 24 hrs by microdilution method. In kind it is functional. The method, boiled down: as §2
In the next test the test system is Candida tropicalis. Description: Antimicrobial activity against Candida tropicalis after 24 hrs by M27-A3 method. In kind it is functional.
The subject of test [11] is Candida albicans. Description: Antimicrobial activity against Candida albicans isolate R at 1 ug/ml grown on Muller-Hinton agar medium after 24 hrs by disk diffusion method. In kind it is functional. The method, boiled down:
as §1

Test [12] deals with Nakaseomyces glabratus. Description: Antimicrobial activity against Candida glabrata after 48 hrs by NCCLS microdilution method. Format: functional.

Structures are written as SMILES. ≈ marks a conversion by molar mass, not a printed value.

What is called MIC90 is an inhibitory concentration at the 90% level, which refers to growth in some studies and to a panel of isolates in others. A higher MIC90 goes with weaker potency. Broadly, the MIC is the lowest concentration found to suppress growth. The low end stands for greater potency, the high end for weaker potency.

For the molecule `CC[C@H](C)C[C@H](C)CCCCCCCCC(=O)N[C@H]1C[C@@H](O)[C@@H](NCCN)NC(=O)[C@@H]2[C@@H](O)CCN2C(=O)[C@H]([C@H](O)CCN)NC(=O)[C@H]([C@H](O)[C@@H](O)c2ccc(O)cc2)NC(=O)[C@@H]2C[C@@H](O)CN2C(=O)[C@H]([C@@H](C)O)NC1=O` [CASPOFUNGIN], the “inhibition zone (IZ)” value in the test with Candida albicans [1] was 12.1 mm; in the test on Candida albicans [3], 21 mm; with Candida albicans [5] it was 11.9 mm; in the test with Candida albicans [11], 6.1 mm. The MIC90 against Nakaseomyces glabratus [2] turned out to be 0.25 µg/mL (≈ 0.229 µM); with Clavispora lusitaniae, 1 µg/mL (≈ 0.915 µM); in the test with Pichia kudriavzevii [4], 2 µg/mL (≈ 1.83 µM); against Pichia kudriavzevii [9] it was 1 µg/mL (≈ 0.915 µM); against Candida tropicalis, 0.06 µg/mL (≈ 0.0549 µM); with Nakaseomyces glabratus [12] it was 1 µg/mL (≈ 0.915 µM). For the same molecule, the MIC in the test on Candida albicans [6] was 1 µg/mL (≈ 0.915 µM); against Candida albicans [7], 0.5 µg/mL (≈ 0.457 µM); in the test with Candida albicans [8], greater than 32 µg/mL; with Candida albicans [10], 1 µg/mL (≈ 0.915 µM).

These data come from ChEMBL document CHEMBL1629654, “Breakthrough Aspergillus fumigatus and Candida albicans double infection during caspofungin treatment: laboratory characteristics and implication for susceptibility testing” (2009).
